High-throughput results: PubChem BioAssay, several laboratories
SENP7 inh – SENP7 protease inhibitors, primary screen, biochemical, luminescence, uHTS; Sentrin-specific protease 7 (Homo sapiens), Q9BQF6; recombinant SENP7, Z-RLRGG-aminoluciferin luminescence, 40 min; inhibition, % at 5 µM; 330,000 tested, 1.5% active;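 active = inhibition above about 50% at the single test dose, limit read from the data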;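 also: plate controls were DMSO with enzyme for no effect and no enzyme buffer wells for full effect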
SENP8 block-1 – SENP8 protease inhibitors, primary screen, biochemical, luminescence. purified SENP8, Z-RLRGG-aminoluciferin cleavage. 330,000 tested, 1.2% active. inhibition, % at 10 µM. Sentrin-specific protease 8 (Homo sapiens), Q96LD8; in the data active = inhibition above about 50%
Target sequence (Q96LD8 whole entry, looked up): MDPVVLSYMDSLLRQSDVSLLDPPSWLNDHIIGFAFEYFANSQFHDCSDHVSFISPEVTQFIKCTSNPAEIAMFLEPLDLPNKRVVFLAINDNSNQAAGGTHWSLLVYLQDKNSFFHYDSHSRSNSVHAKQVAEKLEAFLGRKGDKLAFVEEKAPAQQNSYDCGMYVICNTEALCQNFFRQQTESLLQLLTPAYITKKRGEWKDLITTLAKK
SENP8 block-2 – human SENP8 protease inhibitors, primary screen, biochemical, fluorescence, Nedd8 protein substrate, uHTS | Sentrin-specific protease 8 (Homo sapiens), Q96LD8 | recombinant SENP8 | inhibition, % at 20 µM | 360,000 tested, 0.64% active; in the data active = inhibition mostly above about 40%, no sharp cut-off; inactive = mostly below about 27%
SENP1 inh – human SENP1 catalytic domain inhibitors, primary screen, biochemical, FRET, uHTS; recombinant SENP1 catalytic domain, CyPet-SUMO1-YPet FRET cleavage; inhibition, % at 10 µM; 360,000 tested, 0.21% active; AID 624204, 2012;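 active = inhibition at least 30% at 10 µM, raw YFP signal under a set limit, fluorescence ratio 0.5 to 1.5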;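 also: 0% = enzyme with DMSO and 100% = no enzyme wells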
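Test system: human SENP1 catalytic domain; medium: Tris pH 8 buffer plus EDTA, NaCl, BME, BSA, NP40, catalase; incubation: 50 min reaction at room temperature; technique: FRET, CFP and YFP emission; controls: no-enzyme low control and enzyme-plus-DMSO high control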
SENP6 block – SENP6 protease inhibitors, primary screen, biochemical, luminescence, uHTS. Recombinant SENP6 catalytic domain, aminoluciferin luminescence. 330,000 tested, 1.8% active. inhibition, % at 10 µM. Sentrin-specific protease 6 (Homo sapiens), Q9GZR1;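 active = inhibition above about 50% at the single tested dose, limit read from the data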;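 also: plate controls were DMSO wells with enzyme for no effect and DMSO wells lacking enzyme for full effect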
UCH37 DUB inh – inhibitors of human UCH37 deubiquitinase, primary screen, biochemical, Ub-AMC cleavage, fluorescence; Ubiquitin carboxyl-terminal hydrolase isozyme L5 (Homo sapiens), Q9Y5K5; purified proteasome/UCH37; inhibition, % (no concentration beside the values); 330,000 tested, 0.33% active; AID 588478, 2011;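 active = mean inhibition over replicate wells above about 20%, limit read from the data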;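 also: 0% = compound-free wells with enzyme and 100% = wells lacking proteasome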
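Test system – human UCH37 enzyme supplied as purified proteasome complex · Incubation – 30 min preincubation with enzyme, 25 min cleavage at room temperature · Detection – AMC fluorescence from Ub-AMC cleavage, excitation 355 nm, emission 460 nm · Benchmarks – no-proteasome wells (full inhibition) and compound-free wells (no inhibition)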
SENP8 confirm – SENP8 protease inhibitors, retest, confirmation, biochemical, luminescence, single concentration. Recombinant SENP8, Z-RLRGG-aminoluciferin luminescence, 60 min. inhibition, % at 12.5 µM. AID 488912, 2010. shares compounds with SENP7 inh. 6,200 tested, 40% active;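 active = mean inhibition across replicates above about 50%, limit read from the data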
SENP6 confirm – SENP6 protease inhibitors, confirmation, biochemical, luminescence, single concentration. AID 488915, 2010. shares compounds with SENP7 inh. inhibition, % at 12.5 µM. recombinant SENP6, Z-RLRGG-aminoluciferin luminescence. 6,200 tested, 58% active
SENP7 confirm – SENP7 protease inhibitors, retest, confirmation, biochemical, luminescence, single concentration | shares compounds with SENP7 inh | recombinant SENP7, Z-RLRGG-aminoluciferin luminescence, 40 min | inhibition, % at 12.5 µM | 6,200 tested, 69% active
Casp3 SENP sel – caspase-3 protease inhibitors, confirmation, selectivity assay for SENP inhibitor project, biochemical, single concentration; shares compounds with SENP7 inh; purified caspase-3, Z-DEVD-aminoluciferin luminescence, 60 min; inhibition, % at 12.5 µM; 6,200 tested, 60% active; AID 488918, 2010;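 active = mean inhibition above about 50%, limit read from the data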;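 also: plate controls were enzyme with DMSO for no effect and wells without caspase-3 for full effect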
Target sequence (P42574 28-227 limits assumed): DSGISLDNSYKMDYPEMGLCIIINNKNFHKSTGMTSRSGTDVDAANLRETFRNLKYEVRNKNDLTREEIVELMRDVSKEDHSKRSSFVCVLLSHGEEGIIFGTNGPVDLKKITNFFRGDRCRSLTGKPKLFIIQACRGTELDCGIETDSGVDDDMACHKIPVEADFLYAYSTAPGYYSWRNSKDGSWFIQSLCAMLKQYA
SENP luc ctr – counter-screen for SENP inhibitors: luminescence interference. shares compounds with SENP7 inh. Pre-incubated SENP8/Z-RLRGG-aminoluciferin, luciferase luminescence interference. 6,200 tested, 39% active. inhibition, % at 12.5 µM. AID 488919;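 active = mean inhibition above about 50% when retested at one dose, limit read from the data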;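 also: plate controls were DMSO wells with completed reaction for no effect and substrate without enzyme for full effect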
* = called active by the depositor; · = no result shown. Rows were chosen to be rich in hits. Some 2.6% of all compounds tested hit in one or more screens of this group.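 The calls were made as follows, unless noted: active = mean inhibition above about 50% in the one-dose retest (limit read from the data); inactive = the rest.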

SMILES	SENP7 inh	SENP8 block-1	SENP8 block-2	SENP1 inh	SENP6 block	UCH37 DUB inh	SENP8 confirm	SENP6 confirm	SENP7 confirm	Casp3 SENP sel	SENP luc ctr
CCc1nn2cc(-c3ccccc3)nc2s1	95.5*	88.9*	30.0	-0.4	94.1*	-0.3	-1.0	93.8*	100.8*	94.9*	84.1*
CC1(C(=O)Nc2cccc3ccccc23)CC1(Br)Br (centres undefined)	7.5	22.9	-385.7	-6.5	59.7*	-26.9	12.5	20.7	4.8	4.7	-2.8
c1ccc(-c2onc3cc4c(cc23)OCCO4)cc1	76.2*	78.5*	-182.7	-158.3	89.1*	1.0	8.8	91.9*	100.7*	86.1*	92.2*
COc1ccccc1N1CCN(N=Cc2ccccc2C(=O)O)CC1	·	·	·	·	·	5.7	·	·	·	·	·
Clc1cc(Cl)c2nc(N3CCOCC3)sc2c1	25.3	13.9	0.7	0.7	-38.9	5.2	·	·	·	·	·
c1ccc(CN2CCOCC2)cc1	87.3*	0.7	3.5	1.5	-6.7	5.6	3.9	0.5	-2.9	-2.2	-3.1
COc1ccc(C=NNC(=O)c2ccccc2F)cc1COc1ccc(F)cc1	·	·	·	·	·	-3.0	·	·	·	·	·
CN(C)c1ccc(C=NNC(=S)NCc2ccccc2)cc1	·	·	·	·	·	-124.9	·	·	·	·	·
FC(F)(F)c1ccc(Cl)c(NN=Cc2ccc(N3CCOCC3)s2)c1	·	·	·	·	·	-13.1	·	·	·	·	·
CCCCCCOc1ccc(C(C)=NNC2=NCCN2)cc1[N+](=O)[O-]	·	·	·	·	·	4.7	·	·	·	·	·
Cc1ccc(NC(=O)/C=C/c2ccc([N+](=O)[O-])s2)c(C)c1	·	·	9.0	-27.3	·	5.3	·	·	·	·	·
O=[N+]([O-])c1cccc(/C=N/Nc2nccnc2Cl)c1	93.5*	82.5*	13.4	1.7	93.8*	·	91.4*	90.9*	99.5*	96.7*	82.7*
CCCN1CCN(C(=O)c2cc3c(s2)-c2ccccc2OC3)CC1	55.8*	65.1*	-424.1	-11.2	70.9*	-430.4	80.0*	79.7*	91.8*	84.1*	79.0*
Cc1ccc(C)c(NC(=O)c2cnn3ccccc23)c1	0.9	-1.8	-1.2	-0.6	-3.4	1.5	·	·	·	·	·
CCCn1nnc2ccccc2c1=O	2.7	-3.8	23.7	-3.2	-12.9	-4.8	·	·	·	·	·
Cc1ccc(O)c(C2=Nc3ccccc3C2(C)C)c1	55.9*	48.6	21.7	4.1	71.5*	3.9	21.2	63.8*	88.6*	33.2	27.6
O=C(Oc1ccc2ccccc2c1)c1ccccc1	-3.5	70.8*	4.7	0.2	83.4*	3.9	73.5*	86.2*	95.1*	65.7*	69.6*
COc1cc2c(cc1OC)-c1cc3ccc4c(c3c[n+]1CC2)OCO4	13.9	11.1	-383.9	30.2	50.1*	-13.8	25.7	46.2	23.9	12.3	6.6
Cc1ccc2nc(Cl)c(C=NNC(=O)CN3CCOCC3)cc2c1	·	·	·	·	·	5.5	·	·	·	·	·
